{"data": "Results gathered from unrelated publications", "matrix": "plasma", "note": "Each line is one published result; the experiments were not run side by side."}
{"Compound": "C[C@H]1Oc2cc(cnc2N)-c2c(nn(C)c2C#N)CN(C)C(=O)c2ccc(F)cc21", "host": "male Sprague-Dawley rat", "route": "oral", "dose": "50 mg/kg", "setting": "single dose", "AUC(0-t)": "24.8 µg·h/mL"}
{"Compound": "Cn1c(=O)c2[nH]cnc2n(C)c1=O", "host": "male Sprague-Dawley rat", "route": "intravenous", "dose": "22.5 mg/kg", "AUC(0-t)": "53.8 µg·h/mL"}
{"Compound": "C1=C/COCc2cc(ccc2OCCN2CCCC2)Nc2nccc(n2)-c2cccc(c2)COC/1", "host": "male Sprague-Dawley rat", "route": "oral", "dose": "36 mg/kg", "AUC(0-t)": "3.12 µg·h/mL"}
{"Compound": "CC[C@@H]([C@H](C)O)n1ncn(-c2ccc(N3CCN(c4ccc(OC[C@@H]5CO[C@@](Cn6cncn6)(c6ccc(F)cc6F)C5)cc4)CC3)cc2)c1=O", "host": "Sprague-Dawley rat", "route": "oral", "dose": "40 mg/kg", "AUC(0-t)": "6.55 µg·h/mL"}
{"Compound": "O=C1CCC(N2Cc3cc(C4CCN(Cc5ccccc5)CC4)ccc3C2=O)C(=O)N1 (stereo not shown)", "host": "male Sprague-Dawley rat", "route": "intravenous", "dose": "1 mg/kg", "AUC(0-t)": "0.309 µg·h/mL"}
{"Compound": "Cc1ccc2c(c1)C(=O)[C@]1(O)CCN(c3ccc4nc(C)ccc4c3)C1=N2.Cl", "host": "female rat", "route": "subcutaneous", "dose": "40 mg/kg", "setting": "multiple doses, once daily", "AUC(0-t)": "17 µM·h"}
{"Compound": "COc1nc(-c2cccc(-c3ccccc3)c2C)ccc1CNCCNC(=O)CCCCCCCCCCC(=O)N1CCN(CCNC(=O)c2cc3c(=O)n4cccc(C)c4nc3n(CCc3cccs3)c2=N)CC1", "host": "male Sprague-Dawley rat", "route": "oral", "dose": "40 mg/kg", "AUC(0-t)": "0.257 µg·h/mL"}
{"Compound": "CCCCC(=O)Nc1ccc(-c2ccc3ncn(CCC)c(=O)c3c2)cn1", "host": "male rat", "route": "intravenous", "dose": "2.5 mg/kg", "AUC(0-t)": "2.56 µg·h/mL"}
{"Compound": "C=CC(=O)N1CCC[C@@H](n2nc(-c3ccc(Oc4ccccc4)cc3)c3c(N)ncnc32)C1", "host": "rat", "route": "oral", "dose": "40 mg/kg", "AUC(0-t)": "0.304 µg·h/mL"}
{"Compound": "COc1cc(-c2cc(C(C)=O)n3ccccc23)c(OC)cc1Cn1ccnc1", "host": "male Sprague-Dawley rat", "route": "intravenous", "dose": "5 mg/kg", "AUC(0-t)": "4.28 µg·h/mL"}
{"Compound": "CONC(=O)c1cccc2c1cc(C)n2-c1nc2c(c(NCc3ccccc3)n1)CCCN2", "host": "male Sprague-Dawley rat", "route": "intravenous", "dose": "1 mg/kg", "setting": "single dose", "AUC(0-t)": "0.0201 µg·h/mL"}
{"Compound": "COc1ccc(N(Cc2csc(-c3ccccc3)n2)C(=O)CCCCCC(=O)NO)cc1", "host": "female Sprague-Dawley rat", "route": "intravenous", "dose": "5 mg/kg", "AUC(0-t)": "0.0299 µg·h/mL"}
{"Compound": "CCCCCCCCCC(=O)N[C@@H](Cc1c[nH]c2ccccc12)C(=O)N[C@H](CC(N)=O)C(=O)N[C@@H](CC(=O)O)C(=O)N[C@@H]1C(=O)NCC(=O)N[C@@H](CCCN)C(=O)N[C@@H](CC(=O)O)C(=O)N[C@H](C)C(=O)N[C@@H](CC(=O)O)C(=O)NCC(=O)N[C@H](CO)C(=O)N[C@@H]([C@H](C)CC(=O)O)C(=O)N[C@@H](CC(=O)c2ccccc2N)C(=O)O[C@@H]1C", "host": "male Wistar rat", "route": "subcutaneous", "dose": "125 mg/kg", "setting": "single dose", "AUC(0-t)": "2450 µg·h/mL"}
{"Compound": "CNC(=O)c1cc(Oc2ccc(NC(=O)Nc3ccc(Cl)c(C(F)(F)F)c3)cc2)ccn1", "host": "male Sprague-Dawley rat", "route": "oral", "dose": "100 mg/kg", "setting": "single dose", "AUC(0-t)": "17.7 µg·h/mL"}
{"Compound": "CC(=O)O[C@@H]1CC[C@@]2(C)[C@@H](CC[C@]3(C)[C@@H]2C(=O)C=C2[C@@H]4[C@@H](C)[C@H](C)CC[C@]4(C)CC[C@]23C)[C@@]1(C)C(=O)O", "host": "female Wistar rat", "route": "oral", "dose": "1 mg/kg", "setting": "single dose", "AUC(0-t)": "40.9 µg·h/mL"}
{"Compound": "Nc1ccn([C@@H]2O[C@H](CO)[C@@H](O)C2(F)F)c(=O)n1", "host": "male Sprague-Dawley rat", "route": "intraperitoneal", "dose": "5 mg/kg", "AUC(0-t)": "22.9 µg·h/mL"}
